Results reported in ChEMBL document CHEMBL4004796, “Exploring the Bioactive Terpenoid Content of an Algerian Plant of the Genus Pulicaria: The ent-Series of Asteriscunolides” (J Nat Prod, 2017).
Values belong to the compound of their own block, whether it stands above or below them.

Assays:
Type in all cases: functional
[1] = Antiinflammatory activity assessed as inhibition of heat-induced albumin denaturation at 0.5 uM after 20 mins by spectrophotometric method relative to control
Method in brief: (§1)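 Bovine albumin fraction as a 1% aqueous solution, with test agent at 0.5−10 μM, adjusted to pH 6.3 with 1 N HCl. Incubated 20 min at 37 °C, then heated 20 min at 51 °C. After cooling, turbidity read at 660 nm. % inhibition = [(A0 − A1)/A0] × 100 versus control absorbance. Diclofenac sodium as reference.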

[2] = Antiinflammatory activity assessed as inhibition of heat-induced albumin denaturation at 1 uM after 20 mins by spectrophotometric method relative to control; method in brief: as §1
[3] = Antiinflammatory activity assessed as inhibition of heat-induced albumin denaturation at 5 uM after 20 mins by spectrophotometric method relative to control; method in brief: as §1
[4] = Antiinflammatory activity assessed as inhibition of heat-induced albumin denaturation at 10 uM after 20 mins by spectrophotometric method relative to control; method in brief: as §1
[5] = Antiinflammatory activity assessed as inhibition of heat-induced albumin denaturation after 20 mins by spectrophotometric method; method in brief: as §1
Rattus norvegicus [6] = assay: Antiinflammatory activity in Wistar rat assessed as inhibition of carrageenan-induced paw edema at 10 mg/kg, po preincubated for 1 hr followed by carrageenan challenge measured at 1 hr by plethysmometer relative to control
Method in brief: (§2)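 Adult male albino Wistar animals, 25−30 g, in groups of five, 25 ± 2 °C, 12 h light/dark. Oral dosing, with PBS vehicle for controls. One hour later, 0.1 mL of 1% carrageenan was injected subplantar into the left hind paw. Paw volume was read by plethysmometer at 1, 2, 3 and 4 h relative to pre-injection. % inhibition = [(D0 − Dt)/D0] × 100 versus control group mean at each time. Mean ± SD, n = 5, Student's test.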

Rattus norvegicus [7] = assay: Antiinflammatory activity in Wistar rat assessed as inhibition of carrageenan-induced paw edema at 10 mg/kg, po preincubated for 1 hr followed by carrageenan challenge measured at 2 hrs by plethysmometer relative to control; method in brief: as §2
Rattus norvegicus [8] = assay: Antiinflammatory activity in Wistar rat assessed as inhibition of carrageenan-induced paw edema at 10 mg/kg, po preincubated for 1 hr followed by carrageenan challenge measured at 3 hrs by plethysmometer relative to control; method in brief: as §2
Rattus norvegicus [9] = assay: Antiinflammatory activity in Wistar rat assessed as inhibition of carrageenan-induced paw edema at 10 mg/kg, po preincubated for 1 hr followed by carrageenan challenge measured at 4 hrs by plethysmometer relative to control; method in brief: as §2

- IC50 [5]: 23.8 µM
Compound: C/C1=C/CCC2=C[C@@H](OC2=O)C(C)(C)/C=C\C1=O
- inhibition [1]: 15.5%
- inhibition [2]: 22.6%
- inhibition [3]: 32.9%
- inhibition [4]: 44.4%

- IC50 [5]: 220 µM
Compound: COC(=O)/C1=C\CC(C)(C)/C=C/C(=O)C(C)CCC1 (single isomer, unassigned; (-))
- inhibition [1]: 8.73%
- inhibition [2]: 16.7%
- inhibition [3]: 24.6%

- IC50 [5]: 4.14 µM
Compound: O=C(O)Cc1ccccc1Nc1c(Cl)cccc1Cl [DICLOFENAC SODIUM]
- inhibition in vivo at 10 mg/kg (Rattus norvegicus [6]): 64.9%
- inhibition in vivo at 10 mg/kg (Rattus norvegicus [7]): 71.5%
- inhibition in vivo at 10 mg/kg (Rattus norvegicus [8]): 73.7%
- inhibition in vivo at 10 mg/kg (Rattus norvegicus [9]): 78.6%
- inhibition [1]: 22.6%
- inhibition [2]: 31.8%
- inhibition [3]: 41.7%
- inhibition [4]: 70.2%
